From ChEMBL document CHEMBL1136847, “Syntheses and potential anti-prostate cancer activities of ionone-based chalcones” (Bioorg Med Chem Lett, 2009)
Residue numbers refer to the chain shown, from its start.

Key:
[1] = tested on: T1, Androgen receptor (Homo sapiens), P10275 [W742C]; assay: Antagonist activity at androgen receptor W741C mutant in human PC3 cells transiently transfected with pCMV-MMTV-Luc assessed as suppression of DHT-induced receptor transactivation; type: functional, cell-based; conditions: PC-3
T1 sequence (whole entry): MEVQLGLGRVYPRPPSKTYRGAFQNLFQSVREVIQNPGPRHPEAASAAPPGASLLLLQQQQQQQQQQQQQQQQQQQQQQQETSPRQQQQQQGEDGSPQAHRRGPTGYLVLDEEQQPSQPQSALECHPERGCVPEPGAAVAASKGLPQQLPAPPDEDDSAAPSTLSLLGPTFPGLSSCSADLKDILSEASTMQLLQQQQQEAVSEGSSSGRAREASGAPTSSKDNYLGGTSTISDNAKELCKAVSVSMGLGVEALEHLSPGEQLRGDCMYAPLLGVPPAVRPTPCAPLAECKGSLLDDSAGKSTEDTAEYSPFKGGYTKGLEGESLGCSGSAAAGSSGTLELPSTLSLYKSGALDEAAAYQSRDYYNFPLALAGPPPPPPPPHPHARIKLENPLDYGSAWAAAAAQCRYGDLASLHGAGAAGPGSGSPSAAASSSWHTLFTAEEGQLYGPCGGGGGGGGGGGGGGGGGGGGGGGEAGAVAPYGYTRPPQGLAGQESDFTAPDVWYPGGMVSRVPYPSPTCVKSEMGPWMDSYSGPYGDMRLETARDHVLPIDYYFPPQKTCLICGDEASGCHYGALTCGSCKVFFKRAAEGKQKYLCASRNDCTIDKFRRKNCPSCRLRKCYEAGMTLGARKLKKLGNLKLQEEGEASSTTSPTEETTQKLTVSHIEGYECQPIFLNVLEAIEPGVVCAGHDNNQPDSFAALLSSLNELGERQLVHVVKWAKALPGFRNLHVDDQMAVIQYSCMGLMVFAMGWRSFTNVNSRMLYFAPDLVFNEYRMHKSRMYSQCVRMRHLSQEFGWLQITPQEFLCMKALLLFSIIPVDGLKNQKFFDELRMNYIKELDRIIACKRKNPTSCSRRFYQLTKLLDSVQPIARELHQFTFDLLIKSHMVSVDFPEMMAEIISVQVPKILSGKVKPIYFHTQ
How it was run: (§1)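 PC-3 cells seeded 24 h before co-transfection with MMTV-luciferase reporter (100 ng), the wild-type, T877A, W741C or H874Y AR plasmid (10 ng) and Renilla null luciferase (10 ng) using Lipofectamine 2000. Medium switched after 5 h to phenol red-free RPMI 1640 with 10% charcoal-stripped FBS. After 16 h, 0.1 nM DHT ± compound (0.1, 1.0 µM) for 24 h. Dual-luciferase read-out, Renilla-standardized, normalized to DHT alone (100%).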

[2] = Cytotoxicity against androgen-independent human C4-2B cells with T877A mutant after 72 hrs by MTT assay; type: functional, cell-based; conditions: LNCaP C4-2B
How it was run: (§2)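 Cells seeded at 6000–7000 per well in RPMI 1640 with 10% FBS, penicillin and streptomycin, left overnight, then exposed to a range of concentrations from DMSO stock (final DMSO 0.5%) for 72 h. MTT added for a further 2 h and formazan from viable cells read. IC50 taken from survival curves, 50% inhibition relative to 0.5% DMSO control; top concentration 150 µM.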

PC-3 = assay: Cytotoxicity against androgen-independent human PC3 cells after 72 hrs by MTT assay; type: functional, cell-based; conditions: PC-3, 72 h; how it was run: as §2
[3] = tested on: Androgen receptor (Homo sapiens), P10275 [T878A]; assay: Antagonist activity at androgen receptor T877A mutant in human PC3 cells transiently transfected with pCMV-MMTV-Luc assessed as suppression of DHT-induced receptor transactivation; type: functional, cell-based; conditions: PC-3; how it was run: as §1
Androgen receptor (Homo sapiens), P10275 [T878A], sequence (P10275 whole entry T878A): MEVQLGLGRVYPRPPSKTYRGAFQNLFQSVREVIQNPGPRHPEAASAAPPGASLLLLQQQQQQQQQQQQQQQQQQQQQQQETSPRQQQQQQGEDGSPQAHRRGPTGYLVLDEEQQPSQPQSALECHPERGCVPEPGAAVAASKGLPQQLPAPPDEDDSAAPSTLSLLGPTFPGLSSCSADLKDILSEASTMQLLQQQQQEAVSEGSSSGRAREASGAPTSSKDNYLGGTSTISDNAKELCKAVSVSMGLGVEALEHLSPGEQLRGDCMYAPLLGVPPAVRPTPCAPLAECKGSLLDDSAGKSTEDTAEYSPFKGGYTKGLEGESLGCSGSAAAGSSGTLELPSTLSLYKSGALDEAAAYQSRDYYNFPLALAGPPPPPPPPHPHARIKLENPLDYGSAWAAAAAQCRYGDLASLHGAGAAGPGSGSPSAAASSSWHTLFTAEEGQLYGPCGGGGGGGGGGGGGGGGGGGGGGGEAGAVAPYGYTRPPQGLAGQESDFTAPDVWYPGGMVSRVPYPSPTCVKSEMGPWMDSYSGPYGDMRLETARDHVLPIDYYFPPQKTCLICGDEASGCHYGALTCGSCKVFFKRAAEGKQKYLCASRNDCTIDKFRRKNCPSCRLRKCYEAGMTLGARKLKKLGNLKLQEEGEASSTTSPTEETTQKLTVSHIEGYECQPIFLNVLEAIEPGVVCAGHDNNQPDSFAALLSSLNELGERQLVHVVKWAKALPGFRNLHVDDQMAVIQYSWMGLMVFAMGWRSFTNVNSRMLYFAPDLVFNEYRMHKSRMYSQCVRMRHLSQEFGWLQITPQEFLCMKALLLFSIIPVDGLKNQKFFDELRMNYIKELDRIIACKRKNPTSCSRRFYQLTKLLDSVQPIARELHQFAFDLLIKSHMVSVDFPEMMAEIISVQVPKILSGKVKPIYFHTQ

[4] = Cytotoxicity against androgen-dependent human MDA PCa 2b cells with T877A/L701H AR mutant after 72 hrs by MTT assay; type: functional, cell-based
How it was run: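 Seeded at 6000–7000 cells per well in BRFF-HPC1 medium with 20% FBS, incubated overnight, then treated with serial concentrations diluted from DMSO stock (final DMSO 0.5%) for 72 h. Viability by MTT, 2 h with reagent, formazan measured. IC50 from survival curves as 50% inhibition versus 0.5% DMSO vehicle; maximum concentration tested 150 µM.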

[5] = tested on: T2, Androgen receptor (Homo sapiens), P10275 [H875Y]; assay: Antagonist activity at androgen receptor H874Y mutant in human PC3 cells transiently transfected with pCMV-MMTV-Luc assessed as suppression of DHT-induced receptor transactivation; type: functional, cell-based; conditions: PC-3; how it was run: as §1
T2 sequence (whole entry): T1 sequence (whole entry) with C742W, H875Y

CWR22R = assay: Cytotoxicity against human 22Rv1 cells with H874Y AR mutant after 72 hrs by MTT assay; type: functional, cell-based; conditions: 22Rv1, 72 h; how it was run: as §2
[6] = Cytotoxicity against human RWPE1 cells after 72 hrs by MTT assay; type: cell-based; conditions: RWPE-1, 72 h
How it was run: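 Non-tumorigenic prostate epithelial line plated at 6000–7000 cells per well in keratinocyte serum-free medium with 0.05 mg/mL bovine pituitary extract and 5 ng/mL EGF; overnight attachment, then compounds at various concentrations in 0.5% final DMSO for 72 h. MTT 2 h, formazan read; IC50 from survival curves versus DMSO control.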

LNCaP = assay: Cytotoxicity against androgen-dependent human LNCAP cells with T877A AR mutant after 72 hrs by MTT assay; type: functional, cell-based; how it was run: as §2

In the case of CC1=C(/C=C/C(=O)/C=C/c2cccc(C(F)(F)F)c2)C(C)(C)CCC1O (centres undefined), the Activity [1] is reported as “Dose-dependent effect”, the IC50 [2] is reported as 1.4 µM and the IC50 (PC-3) is reported as 3.5 µM. For the same compound, the Activity [3] was “Dose-dependent effect”, the IC50 [4] was 2.6 µM and the Activity [5] was “Dose-dependent effect”. It also gave an IC50 (CWR22R) of 1.7 µM, an IC50 [6] of 0.73 µM and an IC50 (LNCaP) of 0.74 µM.
